Measured values taken from ChEMBL document CHEMBL1126031, “1,2,3-trisubstituted cyclopropanes as conformationally restricted peptide isosteres: application to the design and synthesis of novel renin inhibitors” (J Med Chem, 1992).
pIC50: −log10 of the molar value.

Assays:
[1] = molecular target: T1, Renin (Homo sapiens, UniProt P00797); assay: In vitro potency against human plasma renin at pH 7.4; format: cell-free
T1 sequence (P00797 whole entry): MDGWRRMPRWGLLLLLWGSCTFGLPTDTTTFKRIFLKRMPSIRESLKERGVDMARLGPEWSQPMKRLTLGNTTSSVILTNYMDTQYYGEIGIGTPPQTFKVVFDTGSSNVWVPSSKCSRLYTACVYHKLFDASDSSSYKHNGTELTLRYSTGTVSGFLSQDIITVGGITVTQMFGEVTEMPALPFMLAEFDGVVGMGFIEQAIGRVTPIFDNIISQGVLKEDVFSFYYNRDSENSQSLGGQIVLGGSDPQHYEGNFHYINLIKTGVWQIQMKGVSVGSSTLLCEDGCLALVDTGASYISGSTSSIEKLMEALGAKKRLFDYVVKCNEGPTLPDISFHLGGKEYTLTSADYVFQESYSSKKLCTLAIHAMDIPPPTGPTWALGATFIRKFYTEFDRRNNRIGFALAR
Method in brief: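 Renin in human plasma, assayed at pH 7.4 by a procedure from earlier work.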

[2] = molecular target: T1, Renin; assay: In vitro inhibition of purified human renin at a pH of 6.0.
Method in brief: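 Purified human renin, assayed at pH 6.0 by a procedure from earlier work.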

[3] = molecular target: T2, Renin (Homo sapiens) (UniProt P00797); assay: In vitro potency to inhibit human plasma renin at a pH of 7.4 and at 1*10e-6 M concentration; format: cell-free
T2 sequence (whole entry): T1 sequence (P00797 whole entry)

[4] = Half life of the compound

| Structure (SMILES) | pIC50 [1] | pIC50 [2] | inhibition [3] [%] | half-life [4] [h] |
| --- | --- | --- | --- | --- |
| CCOC(=O)N[C@@H](Cc1ccc(I)cc1)C(=O)N[C@@H](CC(C)C)C(=O)N[C@@H](CC1CCCCC1)[C@@H](O)[C@@H](O)CC(C)C | 6.52 | 8.62 |  |  |
| CC(C)C[C@H]1[C@H](C(=O)N[C@@H](Cc2cscn2)C(=O)N[C@@H](CC2CCCCC2)[C@@H](O)[C@@H](O)CC(C)C)[C@H]1C(=O)N1CCOCC1 |  | 7.36 |  |  |
| CC(C)C[C@H](O)[C@H](O)[C@H](CC1CCCCC1)NC(=O)[C@H](Cc1cscn1)NC(=O)[C@H]1[C@H](Cc2ccccc2)[C@@H]1C(=O)N1CCOCC1 | 6.43 | 8.00 |  |  |
| CC(C)C[C@H](O)[C@H](O)[C@H](CC1CCCCC1)NC(=O)[C@H](Cc1cscn1)NC(=O)[C@H]1[C@@H](Cc2ccccc2)[C@@H]1C(=O)N1CCOCC1 |  | 7.57 |  |  |
| CC(C)C[C@@H]1[C@@H](C(=O)N[C@@H](Cc2cscn2)C(=O)N[C@@H](CC2CCCCC2)[C@@H](O)[C@@H](O)CC(C)C)[C@@H]1C(=O)N1CCOCC1 | 7.39 | 8.68 |  |  |
| CC(C)C[C@H](O)[C@H](O)[C@H](CC1CCCCC1)NC(=O)[C@H](Cc1cscn1)NC(=O)[C@H]1[C@H](C(=O)N2CCOCC2)[C@H]1c1ccccc1 |  | 6.70 |  |  |
| CC(C)C[C@H](O)[C@H](O)[C@H](CC1CCCCC1)NC(=O)[C@H](Cc1cscn1)NC(=O)[C@@H]1[C@@H](Cc2ccccc2)[C@H]1C(=O)N1CCOCC1 | < 6.00 | 7.60 | 30 |  |
| CC(C)C[C@H]1[C@@H](C(=O)N[C@@H](Cc2cscn2)C(=O)N[C@@H](CC2CCCCC2)[C@@H](O)[C@@H](O)CC(C)C)[C@@H]1C(=O)N1CCOCC1 | < 6.00 | 7.72 | 46 |  |
| CC[C@@H]1[C@@H](C(=O)N[C@@H](Cc2cscn2)C(=O)N[C@@H](CC2CCCCC2)[C@@H](O)[C@@H](O)CC(C)C)[C@@H]1C(=O)N1CCOCC1 | 6.64 | 8.00 |  |  |
| CC(C)C[C@H](O)[C@H](O)[C@H](CC1CCCCC1)NC(=O)[C@H](Cc1cscn1)NC(=O)C(Cc1ccccc1)Cc1ccccc1 | 7.27 | 9.33 |  |  |
| CC[C@H]1[C@H](C(=O)N[C@@H](Cc2cscn2)C(=O)N[C@@H](CC2CCCCC2)[C@@H](O)[C@@H](O)CC(C)C)[C@H]1C(=O)N1CCOCC1 |  | 6.70 |  |  |
| CC(C)C[C@H](O)[C@H](O)[C@H](CC1CCCCC1)NC(=O)[C@H](Cc1cscn1)NC(=O)[C@@H]1[C@@H](C(=O)N2CCOCC2)[C@@H]1c1ccccc1 |  | 6.92 |  |  |
| CC(C)C[C@H](O)[C@H](O)[C@H](CC1CCCCC1)NC(=O)[C@H](Cc1cscn1)NC(=O)[C@H](CC(=O)N1CCOCC1)Cc1ccccc1 |  | 6.82 |  |  |
| CC(C)C[C@H](O)[C@H](O)[C@H](CC1CCCCC1)NC(=O)[C@H](Cc1cscn1)NC(=O)[C@@H]1[C@H](Cc2ccccc2)[C@H]1C(=O)N1CCOCC1 |  | 6.92 |  |  |
| CC(C)C[C@H](O)[C@H](O)[C@H](CC1CCCCC1)NC(=O)[C@H](Cc1cscn1)NC(=O)C1[C@@H](c2ccccc2)[C@H]1c1ccccc1 (stereo not given in full) | 6.09 | 8.96 |  |  |
| CC(C)C[C@@H]1[C@H](C(=O)N[C@@H](Cc2cscn2)C(=O)N[C@@H](CC2CCCCC2)[C@@H](O)[C@@H](O)CC(C)C)[C@H]1C(=O)N1CCOCC1 |  | 7.48 |  |  |
| CC(C)C[C@H](O)[C@H](O)[C@H](CC1CCCCC1)NC(=O)[C@H](Cc1cscn1)NC(=O)[C@@H](CC(=O)N1CCOCC1)Cc1ccccc1 | 8.08 | 9.44 |  |  |
| CC(C)C[C@H](O)[C@H](O)[C@H](CC1CCCCC1)NC(=O)[C@H](Cc1cscn1)NC(=O)[C@@H]1[C@@H](C(=O)N2CCOCC2)[C@H]1c1ccccc1 |  | 6.92 |  |  |
| CC(C)C[C@H](O)[C@H](O)[C@H](CC1CCCCC1)NC(=O)[C@H](Cc1cscn1)NC(=O)[C@H]1[C@H](C(=O)N2CCOCC2)[C@@H]1c1ccccc1 | 7.70 | 9.15 |  | > 5 |
| CC[C@@H]1[C@H](C(=O)N[C@@H](Cc2cscn2)C(=O)N[C@@H](CC2CCCCC2)[C@@H](O)[C@@H](O)CC(C)C)[C@H]1C(=O)N1CCOCC1 |  | 7.04 |  |  |
| CC[C@H]1[C@@H](C(=O)N[C@@H](Cc2cscn2)C(=O)N[C@@H](CC2CCCCC2)[C@@H](O)[C@@H](O)CC(C)C)[C@@H]1C(=O)N1CCOCC1 | 6.21 | 7.80 |  |  |
